Assay results from ChEMBL document CHEMBL1152636, “Synthesis and biological evaluation of 14-(aminoalkyl-aminomethyl)aromathecins as topoisomerase I inhibitors: investigating the hypothesis of shared structure-activity relationships” (2009).
Calls of active or inactive are those of the source. No cut-off for these calls is given here.

Tests used:
[1] = tested on: HOP-62; experiment: Cytotoxicity against human HOP62 cells; format: functional
Procedure, shortened: (§1)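 NCI ~60 human tumor cell line screen; after a single-dose pass at 10−5 M, selected compounds run at five concentrations from 10−8 to 10−4 M; GI50 reported per cell line.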

[2] = tested on: OVCAR-3; experiment: Cytotoxicity against human OVCAR-3 cells; format: functional; procedure, shortened: as §1
[3] = tested on: SN12C; experiment: Cytotoxicity against human SN12C cells; format: functional; procedure, shortened: as §1
[4] = tested on: DU-145; experiment: Cytotoxicity against human DU145 cells; format: functional; procedure, shortened: as §1
[5] = tested on: UACC-62; experiment: Cytotoxicity against human UACC62 cells; format: functional; procedure, shortened: as §1
[6] = tested on: MDA-MB-435; experiment: Cytotoxicity against human MDA-MB-435 cells; format: functional; procedure, shortened: as §1
[7] = target: T1, DNA topoisomerase 1 (Homo sapiens) (UniProt P11387); experiment: Inhibition of human DNA topoisomerase 1 assessed as induction of enzyme-dependent DNA cleavage relative to 1 uM camptothecin
T1 sequence (whole entry): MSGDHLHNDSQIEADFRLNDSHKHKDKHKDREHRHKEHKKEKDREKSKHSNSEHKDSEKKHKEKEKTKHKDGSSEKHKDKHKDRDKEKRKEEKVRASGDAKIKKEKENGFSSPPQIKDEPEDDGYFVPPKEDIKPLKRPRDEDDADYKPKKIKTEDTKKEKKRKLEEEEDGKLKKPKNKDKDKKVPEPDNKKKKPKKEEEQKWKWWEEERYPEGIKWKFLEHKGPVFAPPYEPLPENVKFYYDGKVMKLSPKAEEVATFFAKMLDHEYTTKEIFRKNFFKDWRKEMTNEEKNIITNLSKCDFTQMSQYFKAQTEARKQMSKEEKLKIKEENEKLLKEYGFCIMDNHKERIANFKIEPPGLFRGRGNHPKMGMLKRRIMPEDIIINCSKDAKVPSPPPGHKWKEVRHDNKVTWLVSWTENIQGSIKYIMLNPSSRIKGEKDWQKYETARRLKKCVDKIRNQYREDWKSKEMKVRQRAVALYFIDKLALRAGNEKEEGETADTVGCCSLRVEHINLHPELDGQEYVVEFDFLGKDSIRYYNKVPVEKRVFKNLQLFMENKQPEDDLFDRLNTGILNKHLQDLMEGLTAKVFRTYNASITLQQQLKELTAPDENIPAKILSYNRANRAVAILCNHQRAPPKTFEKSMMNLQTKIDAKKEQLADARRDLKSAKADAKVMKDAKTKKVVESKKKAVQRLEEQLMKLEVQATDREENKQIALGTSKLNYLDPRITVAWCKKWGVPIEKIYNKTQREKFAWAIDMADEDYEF

[8] = tested on: HCT-116; experiment: Cytotoxicity against human HCT116 cells; format: functional; procedure, shortened: as §1
[9] = tested on: SF-539; experiment: Cytotoxicity against human SF539 cells; format: functional; procedure, shortened: as §1
[10] = Induction of cell growth in human NCI60 cell sat 10 uM; format: functional

inhibition [7]	Structure (SMILES)	GI50 [1] [µM]	GI50 [2] [µM]	GI50 [3] [µM]	GI50 [4] [µM]	GI50 [5] [µM]	GI50 [6] [µM]	GI50 [8] [µM]	GI50 [9] [µM]	Activity [10] [%]
25%	NCCCCCNCc1c2c(nc3ccccc13)-c1cc3ccccc3c(=O)n1C2	2.6	8.1	3.2	1.1	1.9	12.6	3.2	7.2	–
25%	NCCCCCCCCCNCc1c2c(nc3ccccc13)-c1cc3ccccc3c(=O)n1C2	–	–	–	–	–	–	–	–	–
Active	COc1cc2c3c(n(CCCNCCO)c(=O)c2cc1OC)-c1cc2c(cc1C3=O)OCO2 [LMP-744]	0.02	0.5	< 0.01	< 0.01	0.03	0.79	0.1	0.04	–
–	COc1cc2c3c(n(C)c(=O)c2cc1OC)-c1cc2c(cc1C3=O)OCO2	1.3	–	68	37	4.2	96	35	41	–
50%	NCCCNCc1c2c(nc3ccccc13)-c1cc3ccccc3c(=O)n1C2	9.8	1.4	2.1	1.1	4.8	6.8	1.5	4.9	–
inactive	NCCCCCCCCCCCNCc1c2c(nc3ccccc13)-c1cc3ccccc3c(=O)n1C2	–	–	–	–	–	–	–	–	–
–	CC[C@@]1(O)C(=O)OCc2c1cc1n(c2=O)Cc2cc3ccccc3nc2-1 [CAMPTOTHECIN]	0.01	–	0.02	0.01	0.01	0.04	0.03	0.01	–
75%	NCCNCc1c2c(nc3ccccc13)-c1cc3ccccc3c(=O)n1C2	1.4	1.7	1.5	1.4	12.6	11	1.5	8.3	–
75%	NCCCCNCc1c2c(nc3ccccc13)-c1cc3ccccc3c(=O)n1C2	–	–	–	–	–	–	–	–	–
inactive	NCCCCCCCCCCCCNCc1c2c(nc3ccccc13)-c1cc3ccccc3c(=O)n1C2	6.5	1.9	2.5	2	1.9	1.7	2	1.8	–
–	O=c1c2ccccc2cc2n1Cc1cc3ccccc3nc1-2 [ROSETTACIN]	–	–	> 100	> 100	–	–	–	–	–
50%	NCCCCCCNCc1c2c(nc3ccccc13)-c1cc3ccccc3c(=O)n1C2	1.2	1.4	0.51	0.33	2	1.5	0.63	0.74	–
inactive	Cl.NCCCCCCCCCCNCc1c2c(nc3ccccc13)-c1cc3ccccc3c(=O)n1C2	–	–	–	–	–	–	–	–	30
50%	NCCCCCCCNCc1c2c(nc3ccccc13)-c1cc3ccccc3c(=O)n1C2	–	–	–	–	–	–	–	–	–
25%	NCCCCCCCCNCc1c2c(nc3ccccc13)-c1cc3ccccc3c(=O)n1C2	2.8	2.5	1.8	1.1	1.8	3.1	1.8	1.9	–
